Reference: ChEMBL document CHEMBL1153422, “N6-Cycloalkyl- and N6-bicycloalkyl-C5'(C2')-modified adenosine derivatives as high-affinity and selective agonists at the human A1 adenosine receptor with antinociceptive effects in mice” (J Med Chem, 2009)
Active and inactive are the calls of the source. The rule behind the calls is not given here.

What was measured:
Adenosine receptor A3 = target: T1, Adenosine receptor A3 (Homo sapiens, UniProt P0DMS8); experiment: Displacement of [3H]HEMADO from human recombinant adenosine A3 receptor expressed in CHO cells; format: cell-based
T1 sequence (P0DMS8 whole entry): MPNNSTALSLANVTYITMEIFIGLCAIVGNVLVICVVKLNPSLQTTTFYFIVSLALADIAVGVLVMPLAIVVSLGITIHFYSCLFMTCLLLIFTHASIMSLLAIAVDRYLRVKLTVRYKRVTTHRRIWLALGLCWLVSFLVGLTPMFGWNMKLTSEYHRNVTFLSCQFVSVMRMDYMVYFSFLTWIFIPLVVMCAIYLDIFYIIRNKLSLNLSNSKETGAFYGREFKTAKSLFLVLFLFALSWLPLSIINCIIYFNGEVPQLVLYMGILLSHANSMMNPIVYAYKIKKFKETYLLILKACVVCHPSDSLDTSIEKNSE
Procedure, shortened: (§1)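 Competition binding on membranes from CHO cells stably transfected with individual human adenosine receptor subtypes; radioligands 1 nM [3H]CCPA (A1), 30 nM [3H]NECA (A2A), 1 nM [3H]HEMADO (A3); Ki from nonlinear curve fitting; selectivity as Ki ratio.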

[1] = target: Adenosine receptors; A1 & A3 (Homo sapiens) (UniProt P30542+P0DMS8); experiment: Selectivity of Ki for human recombinant adenosine A3 receptor to Ki for human recombinant adenosine A1 receptor; procedure, shortened: as §1
Adenosine receptor A1 = target: T2, Adenosine receptor A1 (Homo sapiens, UniProt P30542); experiment: Displacement of [3H]CCPA from human recombinant adenosine A1 receptor expressed in CHO cells; format: cell-based
T2 sequence (P30542 whole entry): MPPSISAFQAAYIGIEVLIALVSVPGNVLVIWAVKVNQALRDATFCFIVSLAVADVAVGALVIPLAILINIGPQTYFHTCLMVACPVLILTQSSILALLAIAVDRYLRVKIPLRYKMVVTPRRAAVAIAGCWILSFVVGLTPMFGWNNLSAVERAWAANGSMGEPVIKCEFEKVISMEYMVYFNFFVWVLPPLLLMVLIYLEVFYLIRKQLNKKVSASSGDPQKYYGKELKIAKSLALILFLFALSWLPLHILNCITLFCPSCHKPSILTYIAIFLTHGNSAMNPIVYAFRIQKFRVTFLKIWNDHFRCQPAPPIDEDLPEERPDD

Adenosine receptor A2b = target: T3, Adenosine receptor A2b (Homo sapiens, UniProt P29275); experiment: Agonist activity at human adenosine A2B receptor expressed in CHO cells assessed as inhibition of NECA-stimulated adenylyl cyclase activity; format: functional, cell-based
T3 sequence (P29275 whole entry): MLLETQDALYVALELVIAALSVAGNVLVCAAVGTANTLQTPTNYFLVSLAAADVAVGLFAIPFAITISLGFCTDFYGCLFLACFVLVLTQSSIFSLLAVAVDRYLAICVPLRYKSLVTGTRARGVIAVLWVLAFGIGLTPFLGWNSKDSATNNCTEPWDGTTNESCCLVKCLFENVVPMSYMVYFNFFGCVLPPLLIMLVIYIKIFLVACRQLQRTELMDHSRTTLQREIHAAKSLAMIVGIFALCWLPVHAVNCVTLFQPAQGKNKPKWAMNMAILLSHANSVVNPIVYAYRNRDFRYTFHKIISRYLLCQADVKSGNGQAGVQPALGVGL
Procedure, shortened: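 Membranes from CHO cells stably expressing human A2B receptor; inhibition of NECA-stimulated adenylyl cyclase activity measured, IC50 converted to Ki; curves fitted by nonlinear regression.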

Adenosine receptor A2a = Adenosine receptor A2a (Homo sapiens, UniProt P29274); experiment: Displacement of [3H]NECA from human recombinant adenosine A2A receptor expressed in CHO cells; format: cell-based; procedure, shortened: as §1
Adenosine receptor A2a, sequence (P29274 whole entry): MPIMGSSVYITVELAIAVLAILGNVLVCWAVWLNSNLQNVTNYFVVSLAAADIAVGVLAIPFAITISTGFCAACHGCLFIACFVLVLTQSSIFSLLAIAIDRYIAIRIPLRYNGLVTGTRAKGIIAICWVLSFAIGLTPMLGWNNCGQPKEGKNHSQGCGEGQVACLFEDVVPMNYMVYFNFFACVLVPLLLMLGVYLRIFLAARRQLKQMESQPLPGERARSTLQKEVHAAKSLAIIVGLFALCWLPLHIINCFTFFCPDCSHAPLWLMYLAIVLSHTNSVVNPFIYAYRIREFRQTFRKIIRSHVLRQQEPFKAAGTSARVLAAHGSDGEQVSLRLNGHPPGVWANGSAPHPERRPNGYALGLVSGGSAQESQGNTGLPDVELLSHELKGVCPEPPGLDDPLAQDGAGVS

Homo sapiens = organism: Homo sapiens; experiment: Selectivity of Ki for human recombinant adenosine A2A receptor to Ki for human recombinant adenosine A1 receptor; procedure, shortened: as §1
[2] = target: T4, Adenosine receptor A1 (Homo sapiens) (UniProt P30542); experiment: Agonist activity human recombinant adenosine A1 receptor expressed in CHO cells assessed as inhibition of forskolin-stimulated adenylyl cyclase activity; format: functional, cell-based
T4 sequence (whole entry): T2 sequence (P30542 whole entry)
Procedure, shortened: (§2)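 CHO cells stably transfected with human receptor (A1 or A3); cyclase activity stimulated by 10 µM forskolin taken as 100%; percentage activity remaining after agonist-mediated inhibition reported; means ± SEM of three independent experiments.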

[3] = Lipophilicity log P of the compound; format: physicochemical; conditions: octanol/water
Mus musculus = experiment: Analgesic activity in ip dosed mouse assessed as reduction of formalin-induced late nociceptive behavior administered 10 mins before formalin challenge measured every 5 mins for 60 mins; format: functional, organism-based
Procedure, shortened: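 Mice, n = 8-10 per group, randomly assigned; drug or vehicle (0.9% NaCl) given i.p. 10 min before 1.25% formalin in saline (30 µL) into dorsal hind paw; DPCPX 3 mg/kg i.p. co-administered where stated. Lifting, licking, shaking, flinching timed every 5 min for 60 min; early phase 0-7 min, late 15-60 min; mean ± SEM.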

[4] = target: T5, Adenosine receptor A3 (Homo sapiens) (UniProt P0DMS8); experiment: Antagonist activity at human recombinant adenosine A3 receptor expressed in CHO cells assessed as inhibition of forskolin-stimulated adenylyl cyclase activity; format: functional, cell-based
T5 sequence (whole entry): T1 sequence (P0DMS8 whole entry)

[5] = target: T5, Adenosine receptor A3 (Homo sapiens); experiment: Agonist activity human recombinant adenosine A3 receptor expressed in CHO cells assessed as inhibition of forskolin-stimulated adenylyl cyclase activity; format: functional, cell-based; procedure, shortened: as §2

SMILES | Ki (Adenosine receptor A3) | Ratio Ki [1] | Ki (Adenosine receptor A1) | Ki (Adenosine receptor A2b) | Ki (Adenosine receptor A2a) | Ratio Ki (Homo sapiens) | Activity [2] | logP [3] | Activity (Mus musculus) | Activity [4] | Activity [5]
C[C@@]1(O)[C@H](O)[C@@H](CSc2ccccc2F)O[C@H]1n1cnc2c(NC3CCCC3)nc(Cl)nc21 | 1150 nM | 0.5 | 2150 nM | > 10000 nM | > 100000 nM | > 47 |  |  |  |  | 
C[C@@]1(O)[C@H](O)[C@@H](CCl)O[C@H]1n1cnc2c(NC3CC4CCC3C4)nc(Cl)nc21 (mixture of isomers) | 5900 nM | 644 | 9.16 nM | > 10000 nM | 31600 nM | 3450 |  |  |  |  | 
C[C@@]1(O)[C@H](O)[C@@H](CSc2ccccc2F)O[C@H]1n1cnc2c(NC3CC4CCC3C4)ncnc21 (mixture of isomers) | 3480 nM | 3 | 1060 nM | > 10000 nM | > 100000 nM | > 94 |  |  |  |  | 
C[C@@]1(O)[C@H](O)[C@@H](CO)O[C@H]1n1cnc2c(NC3CC4CCC3C4)ncnc21 (mixture of isomers) | 2520 nM | 616 | 4.09 nM | > 10000 nM | 8780 nM | 2150 | Active |  |  |  | 
O[C@@H]1[C@H](O)[C@@H](CCl)O[C@H]1n1cnc2c(NC3CCCC3)nc(Cl)nc21 | 417 nM | 267 | 1.56 nM | 4830 nM | 2160 nM | 1380 | Active |  |  |  | 
O[C@@H]1[C@H](O)[C@@H](CSc2ccccc2F)O[C@H]1n1cnc2c(NC3CCOC3)ncnc21 (stereo not given in full) | 746 nM | 3 | 250 nM | > 10000 nM | 18900 nM | 76 |  |  |  |  | 
O[C@@H]1[C@H](O)[C@@H](CCl)O[C@H]1n1cnc2c(NC3CC4CCC3C4)nc(Cl)nc21 (mixture of isomers) | 1410 nM | 875 | 1.61 nM | > 10000 nM | 2050 nM | 1270 | Active |  |  |  | 
C[C@@]1(O)[C@H](O)[C@@H](CSc2ccccc2F)O[C@H]1n1cnc2c(NC3CCCC3)ncnc21 | 1440 nM | 0.9 | 1680 nM | > 10000 nM | > 100000 nM | > 60 |  |  |  |  | 
OC[C@H]1O[C@@H](n2cnc3c(NC4CC5CCC4C5)nc(Cl)nc32)[C@H](O)[C@@H]1O (mixture of isomers) | 129 nM | 182 | 0.71 nM | > 10000 nM | 797 nM | 1120 | Active |  |  |  | 
C[C@@]1(O)[C@H](O)[C@@H](CSc2ccccc2F)O[C@H]1n1cnc2c(NC3CC4CCC3C4)nc(Cl)nc21 (mixture of isomers) | 4350 nM | 1.5 | 2970 nM | > 10000 nM | > 100000 nM | > 34 |  |  |  |  | 
C[C@@]1(O)[C@H](O)[C@@H](CCl)O[C@H]1n1cnc2c(NC3CC4CCC3C4)ncnc21 (mixture of isomers) | 11600 nM | 1270 | 9.13 nM | > 10000 nM | 24000 nM | 2630 |  |  |  |  | 
C[C@@]1(O)[C@H](O)[C@@H](CCl)O[C@H]1n1cnc2c(NC3CCCC3)nc(Cl)nc21 | 3030 nM | 237 | 12.8 nM | > 10000 nM | 16200 nM | 1770 |  |  |  |  | 
O[C@@H]1[C@H](O)[C@@H](CCl)O[C@H]1n1cnc2c(NC3CC4CCC3C4)ncnc21 (mixture of isomers) | 1290 nM |  |  | 2740 nM | 1340 nM |  | Active | 1.04 | Dose-dependent effect | Active | 
OC[C@H]1O[C@@H](n2cnc3c(NC4CC5CCC4C5)ncnc32)[C@H](O)[C@@H]1O (mixture of isomers) | 101 nM | 187 | 0.54 nM | 4930 nM | 1270 nM | 2350 | Active | -0.14 |  |  | Active
OC[C@H]1O[C@@H](n2cnc3c(NC4CCCC4)ncnc32)[C@H](O)[C@@H]1O |  |  |  |  |  |  |  |  |  |  | Active
O[C@@H]1[C@H](O)[C@@H](CSc2ccccc2F)O[C@H]1n1cnc2c(NC3CCCC3)ncnc21 | 296 nM | 5 | 64.7 nM | > 10000 nM | 5170 nM | 80 |  |  |  |  | 
C[C@@]1(O)[C@H](O)[C@@H](CCl)O[C@H]1n1cnc2c(NC3CCCC3)ncnc21 | 6740 nM | 237 | 28.4 nM | > 10000 nM | > 100000 nM | > 3520 |  |  |  |  | 
C[C@@]1(O)[C@H](O)[C@@H](CO)O[C@H]1n1cnc2c(NC3CC4CCC3C4)nc(Cl)nc21 (mixture of isomers) | 4490 nM | 645 | 6.96 nM | > 10000 nM | 11800 nM | 1700 |  |  |  |  | 
O[C@@H]1[C@H](O)[C@@H](CSc2ccccc2F)O[C@H]1n1cnc2c(NC3CCCC3)nc(Cl)nc21 | 479 nM | 2 | 258 nM | > 10000 nM | 2190 nM | 8 |  |  |  |  | 
O[C@@H]1[C@H](O)[C@@H](CCl)O[C@H]1n1cnc2c(NC3CCCC3)ncnc21 | 376 nM | 637 | 0.59 nM | 3210 nM | 837 nM | 1470 | Active |  |  | Active | 
